ABCB6 inh MLPCN: inhibitors of human ABC transporter ABCB6; K562-ABCB6 porphyrin accumulation, flow cytometry, 1 h; active compounds read low; fluorescence ratio to DMSO, % at 10 µM; 0.19% of 360,000 active; Q9NP58;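 active = fluorescence ratio to DMSO below 75%, the collection mean minus 3 SD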;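 also: signal is porphyrin accumulated inside mitochondria; 100% equals median channel fluorescence of DMSO control wells; lower ratio means ABCB6 inhibition with less porphyrin fluorescence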
hiPSC survival: hiPSC single-cell survival enhancement; 0.044% of 360,000 active; survival enhancement, % at 20 µM; AID 602274; ATPlite luminescence; 100% = ROCK inhibitor wells, 0% = DMSO; in the data active = survival enhancement above about 18%;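 also: cells exposed to compounds for 16 hours before the ATP read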
Granule exo inh: blocks lytic granule exocytosis; 0.66% of 360,000 active; inhibition, % at 10 µM; TALL-104 LAMP-1 surface exposure, flow cytometry; cells stimulated with thapsigargin and PMA;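 active = inhibition above about 55%, limit read from the data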
TbMetRS inhib: blocks T. brucei methionyl-tRNA synthetase activity. purified T. brucei MetRS, ATP depletion, Kinase-Glo luminescence. AID 624268. 0.4% of 360,000 active. inhibition, % at 11.9 µM;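 active = inhibition above a per-plate cutoff of the control wells' mean inhibition plus 3 SD, cut at about 5.5% in these data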;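 also: 0% = DMSO wells median and 100% = median of wells with control inhibitor compound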
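technique = Kinase-Glo luminescence, ATP depletion format | system = purified MetRS (methionyl-tRNA synthetase) enzyme from Trypanosoma brucei | timing = 15 min preincubation, 2 h reaction, all 25 °C | evaluation = percent inhibition versus plate control medians | dosing = single dose, 11.9 µM final nominal, 0.9% final DMSO | also added = substrates ATP, L-methionine and bulk Escherichia coli tRNA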
MC4R antagonist: human MC4R antagonism in cAMP assay. 0.48% of 360,000 active. P32245. MC4R-expressing cells, MTII-stimulated cAMP, LANCE TR-FRET. AID 540295. inhibition, % at 6.5 µM;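 active = inhibition above its plate's cutoff, the mean of tested wells on that plate plus 3 SD, cut at about 29% in these data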;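 also: 0% = Melanotan II alone and 100% = Melanotan II plus saturating MCL0020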
Target sequence (P32245 whole entry, looked up): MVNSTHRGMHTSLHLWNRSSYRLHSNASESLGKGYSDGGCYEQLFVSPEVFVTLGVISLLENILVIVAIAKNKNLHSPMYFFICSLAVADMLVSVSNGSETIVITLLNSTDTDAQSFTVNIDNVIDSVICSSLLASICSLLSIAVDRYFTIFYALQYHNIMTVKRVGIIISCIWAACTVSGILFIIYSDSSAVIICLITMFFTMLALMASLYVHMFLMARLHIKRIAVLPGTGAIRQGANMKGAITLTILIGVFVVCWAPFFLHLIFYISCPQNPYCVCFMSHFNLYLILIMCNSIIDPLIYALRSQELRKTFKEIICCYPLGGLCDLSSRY
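Material – human MC4R-expressing U2OS cells · Repeats – no replicates · Detection – TR-FRET with Eu-cAMP and labeled anti-cAMP, 671 nm · Times – compound 30 min, challenge 1 h, detection 1 h · Compound – single nominal compound dose of 6.5 µM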
MC4R barr agon: human MC4R agonism via beta-arrestin. U2OS MC4R beta-arrestin complementation, luminescence; percent of melanotan II response, DMSO zero. activation, % at 8.9 µM. 0.98% of 360,000 active;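 active = activation above a per-plate cutoff, the mean activation of sample wells on that plate plus 3 SD, cut at about 8% in these data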
cAMP nonselect: nonselective cAMP signaling inhibitor, MC4R antagonist counter-screen; shares compounds with MC4R antagonist; parental U2OS, forskolin cAMP, LANCE TR-FRET; inhibition, % at 6.5 µM; 26% of 1,600 active; AID 602193;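 active = mean inhibition over triplicates above the low-control well mean plus 3 SD, set per campaign, cut at about 13% in these data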;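 also: signal is single emission at 671 nm which falls as cellular cAMP rises; 0% = forskolin-stimulated wells and 100% = buffer without forskolin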
MC4R cAMP antag: human MC4R cAMP antagonism confirmation. 27% of 1,600 active. MC4R-expressing cells, MTII-stimulated cAMP, TR-FRET. inhibition, % at 6.5 µM. shares compounds with MC4R antagonist; in the data active = inhibition above about 29%;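 also: 0% = agonist stimulated wells alone and 100% = agonist stimulated wells plus saturating reference antagonist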
Active calls of the source: *; x = no result given. A selection: hits, their analogues and other compounds. The true share with any hit is near 2.6%.

SMILES | ABCB6 inh MLPCN | hiPSC survival | Granule exo inh | TbMetRS inhib | MC4R antagonist | MC4R barr agon | cAMP nonselect | MC4R cAMP antag
O=C(COC(=O)c1nc(Cl)c(Cl)c(Cl)c1Cl)c1ccc[nH]1 | 99 | 1 | 42 | 0 | 39* | -3 | 11 | 37*
COc1cc(NC(=O)c2cccc3c(-c4cnn(C)c4)coc23)cc(OC)c1OC | 90 | 0 | -3 | 0 | 46* | -1 | -1 | 11
CCN(CC)c1cc(C)c2cc(NC(=O)c3ccccc3OC)ccc2n1 | 112 | 0 | 31 | 0 | -3 | -2 | x | x
Cc1cccc(OCC(=O)Nc2ccc3c(c2)C(=O)NC3=O)c1 | 80 | 0 | 5 | 0 | 2 | 0 | x | x
COc1ccc(CNC(=O)CSc2nc3ccc(OC)cc3[nH]2)cc1 | 96 | 0 | 2 | 3 | -1 | -1 | x | x
CS(=O)(=O)c1ccc(C(=O)NCCN2C(=O)S/C(=C\c3cccnc3)C2=O)cc1[N+](=O)[O-] | 101 | 1 | -1 | 0 | 32* | -2 | 18* | 33*
Cc1cccc(C(=O)Nc2ccc(C(=O)/C=C/c3cccnc3)cc2)c1 | 95 | -6 | 14 | 0 | 30* | 0 | -9 | 2
CSc1nc(-c2cccs2)c(C#N)c(=O)[nH]1 | 102 | 0 | 3 | 2 | 45* | -1 | 43* | 85*
C/C(=N/NC(=O)CN(c1ccccc1)S(=O)(=O)c1ccccc1)c1ccccc1O | 102 | 0 | 10 | 0 | 30* | 0 | 0 | 14
O=C(CC1C(=O)NCCN1CC1CCCCC1)NCc1cccc(F)c1F (stereo unspecified) | 100 | -2 | -1 | -1 | 30* | 3 | 0 | -1
CCN(CC(=O)Nc1ccc(Cl)c(S(=O)(=O)N(C)C)c1)CC(=O)NC(C)C | 102 | 0 | 21 | 0 | 30* | 0 | 1 | -15
Cc1ccc(C(=O)NCCS(=O)(=O)N2CCN(c3ccccc3F)CC2)cc1[N+](=O)[O-] | 89 | 2 | 2 | 0 | -6 | -1 | x | x
COc1cccc(C(=O)NCCS(=O)(=O)NCc2ccc(Cl)cc2)c1 | 94 | 0 | 0 | -1 | -1 | -1 | x | x
COc1ccccc1CN(C)C(=O)C(NC(=O)Cc1cccc2ccccc12)C(C)C (stereo unspecified) | 96 | 0 | 0 | 0 | 36* | 1 | -9 | -1
CCOC(=O)CSc1ccc(-c2nc3cc(C)c(C)cc3[nH]2)cn1 | 93 | -3 | 5 | 0 | 34* | -3 | 8 | 6
O=C(CNS(=O)(=O)c1ccccc1)NNC(=O)C(Cl)Cl | 100 | 4 | 0 | 0 | 29* | -2 | -5 | -13
CCC(C)N(C(=O)Cn1nnc2ccccc21)C(C(=O)Nc1ccc(F)cc1)c1cccc(OC)c1 (stereo unspecified) | 99 | 0 | 0 | 0 | 27 | -1 | x | x
CC1(C)OC(=O)C(=Cc2ccc(-c3ccc(S(N)(=O)=O)cc3)o2)C(=O)O1 | 103 | 1 | 3 | -1 | 39* | -1 | 11 | 19
O=C(CC1C(=O)NCCN1Cc1ccc(-c2ccccc2)cc1)NCCOc1cccnc1 (stereo unspecified) | 95 | -2 | 0 | 0 | -4 | -1 | x | x
Cc1ccccc1C(=O)Nc1ccccc1N1CCCCC1 | 101 | -2 | -2 | 0 | 35* | 8 | 1 | -2
COc1ccc(CCNC(=O)C2(C)CCC(=O)N2Cc2ccc(F)cc2Cl)cc1OC (stereo unspecified) | 105 | 1 | -1 | -1 | 39* | -1 | 1 | 6
CC(C)(C)NC(=O)N1CCn2cccc2C1c1ccccc1F (stereo unspecified) | 107 | -1 | -2 | 0 | 30* | 1 | 4 | 1
NC(=O)Cn1c(=O)n(CCc2ccccc2)c(=O)c2c3c(sc21)CCCC3 | 97 | -1 | -2 | -1 | 5 | -1 | x | x
OCCN1CCN(c2cc(-c3ccccc3)c3ccccc3n2)CC1 | 96 | -2 | 4 | 0 | 41* | 0 | -3 | -8
CCOC(=O)C(C)(C)NS(=O)(=O)c1ccc(Cl)c([N+](=O)[O-])c1 | 98 | -2 | 2 | 1 | 40* | -2 | 21* | 35*
SMILES | ABCB6 inh MLPCN | hiPSC survival | Granule exo inh | TbMetRS inhib | MC4R antagonist | MC4R barr agon | cAMP nonselect | MC4R cAMP antag
CCn1c(=O)n(CC)c2cc([N+](=O)[O-])ccc21 | 102 | 0 | -1 | 0 | 13 | -2 | x | x
COc1ccc(Nc2oc(-c3ccc(OC)cc3)nc2C#N)cc1 | 95 | -1 | -6 | 0 | 11 | -1 | x | x
O=C(/C=C/c1ccco1)OCc1nnc(-c2ccc(Cl)cc2)o1 | 100 | -2 | 4 | 0 | 32* | -2 | 1 | -8
O=C1C(SCCO)=C(SCCO)C(=O)c2ccccc21 | 152 | -5 | 97* | 2 | 97* | -4 | 102* | 143*
CC(=O)Oc1ccc2nc(-c3ccc(Br)o3)oc(=O)c2c1 | 104 | 3 | 4 | 0 | 32* | 1 | 6 | 36*
Cc1ccc(S(=O)(=O)n2cnc3ccccc32)cc1[N+](=O)[O-] | 108 | 0 | -4 | 0 | 29* | 1 | -2 | -3
CCN(CC(=O)Nc1c(F)cccc1F)C(=O)CCN1C(=O)c2cccc([N+](=O)[O-])c2C1=O | 101 | 0 | 6 | 0 | 36* | -2 | 16* | 49*
COc1ccc(C(=O)CCN2CCCCCC2)cc1 | 98 | -1 | 0 | 0 | 40* | -2 | 15* | 24
O=C(CCCOc1ccccc1)Nc1cccc(S(=O)(=O)N2CCOCC2)c1 | 98 | 10 | 1 | 0 | 10 | 1 | x | x
Cc1cccc(NC(=O)/C(C#N)=C/c2cn(CC(=O)NCc3ccco3)c3ccccc23)c1C | 103 | -1 | 0 | -2 | 14 | 8 | x | x
COc1ccc(C(=O)/C=C/C(=O)N(CC(=O)NC2CCCCC2)Cc2ccccc2OC)c(O)c1 | 100 | -4 | 41 | 0 | 48* | -6 | 7 | 14
CCNc1oc(-c2ccc(OC)cc2)nc1S(=O)(=O)c1ccc(Br)cc1 | 90 | -2 | 4 | 0 | 2 | 0 | x | x
Cc1nc2ccc(NC(=O)c3ccc(S(=O)(=O)N(C)c4ccccc4)cc3)cc2s1 | 97 | -1 | 2 | 0 | 30* | -1 | 27* | 25
COc1ccc(OCc2nc3ccccc3[nH]2)cc1 | 101 | -2 | -3 | 1 | -3 | 0 | x | x
S=c1[nH]ccc2ccccc12 | 99 | -2 | 1 | 0 | 29* | -2 | -3 | 0

From PubChem
